Bioassay records as filed in PubChem.
EBNA-1 inh: EBNA-1 DNA-binding inhibitors, primary screen, biochemical, fluorescence polarization. AID 1950, 2009. actives 0.34% (n = 300,000). inhibition, % at 14.8 µM; in the data active means inhibition above about 28%
PfGluPho inh: PfG6PD enzyme inhibitors, primary screen, biochemical, fluorescence intensity, uHTS; AID 504690, 2011; inhibition, % at 20 µM; PfGluPho enzyme, NADPH resazurin-diaphorase fluorescence; actives 0.78% (n = 350,000); glucose-6-phosphate dehydrogenase-6-phosphogluconolactonase (Plasmodium falciparum 3D7);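 active means inhibition reaching at least a set limit at 20 µM in the primary screen, cut at about 59% in these data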
ZTA counter: ZTA (EBV) inhibition in EBNA-1 counter-screen; ZTA-DNA binding, fluorescence polarization; inhibition, % at 11 µM; actives 0.15% (n = 320,000); AID 2234; in the data active means inhibition above about 33%
PfM18AAP inh: PfM18AAP inhibitors, malaria aminopeptidase, primary screen, biochemical, QFRET, recombinant enzyme | H-Glu-NHMec fluorogenic cleavage | inhibition, % at 7.35 µM | actives 1.2% (n = 290,000);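 active means inhibition above the campaign mean inhibition over all tested compounds plus 3 SD, cut at about 28% in these data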
UBC13 inh: UBC13 polyubiquitin chain formation inhibitors, primary screen, biochemical, TR-FRET, uHTS. actives 0.47% (n = 330,000). inhibition, % at 20 µM. Ubiquitin-conjugating enzyme E2 N (Homo sapiens), P61088; in the data active means inhibition above about 45%, passing the limit was not always enough
Apaf-1 inh: inhibitors of human Apaf-1 apoptosome, primary screen, biochemical, DEVD-Rh110 fluorescence, uHTS; reconstituted apoptosome caspase-3 activity; AID 489030, 2010; inhibition, % at 20 µM; actives 0.71% (n = 330,000); active means inhibition of at least 40% at 20 µM
Target sequence (O14727 whole entry, looked up): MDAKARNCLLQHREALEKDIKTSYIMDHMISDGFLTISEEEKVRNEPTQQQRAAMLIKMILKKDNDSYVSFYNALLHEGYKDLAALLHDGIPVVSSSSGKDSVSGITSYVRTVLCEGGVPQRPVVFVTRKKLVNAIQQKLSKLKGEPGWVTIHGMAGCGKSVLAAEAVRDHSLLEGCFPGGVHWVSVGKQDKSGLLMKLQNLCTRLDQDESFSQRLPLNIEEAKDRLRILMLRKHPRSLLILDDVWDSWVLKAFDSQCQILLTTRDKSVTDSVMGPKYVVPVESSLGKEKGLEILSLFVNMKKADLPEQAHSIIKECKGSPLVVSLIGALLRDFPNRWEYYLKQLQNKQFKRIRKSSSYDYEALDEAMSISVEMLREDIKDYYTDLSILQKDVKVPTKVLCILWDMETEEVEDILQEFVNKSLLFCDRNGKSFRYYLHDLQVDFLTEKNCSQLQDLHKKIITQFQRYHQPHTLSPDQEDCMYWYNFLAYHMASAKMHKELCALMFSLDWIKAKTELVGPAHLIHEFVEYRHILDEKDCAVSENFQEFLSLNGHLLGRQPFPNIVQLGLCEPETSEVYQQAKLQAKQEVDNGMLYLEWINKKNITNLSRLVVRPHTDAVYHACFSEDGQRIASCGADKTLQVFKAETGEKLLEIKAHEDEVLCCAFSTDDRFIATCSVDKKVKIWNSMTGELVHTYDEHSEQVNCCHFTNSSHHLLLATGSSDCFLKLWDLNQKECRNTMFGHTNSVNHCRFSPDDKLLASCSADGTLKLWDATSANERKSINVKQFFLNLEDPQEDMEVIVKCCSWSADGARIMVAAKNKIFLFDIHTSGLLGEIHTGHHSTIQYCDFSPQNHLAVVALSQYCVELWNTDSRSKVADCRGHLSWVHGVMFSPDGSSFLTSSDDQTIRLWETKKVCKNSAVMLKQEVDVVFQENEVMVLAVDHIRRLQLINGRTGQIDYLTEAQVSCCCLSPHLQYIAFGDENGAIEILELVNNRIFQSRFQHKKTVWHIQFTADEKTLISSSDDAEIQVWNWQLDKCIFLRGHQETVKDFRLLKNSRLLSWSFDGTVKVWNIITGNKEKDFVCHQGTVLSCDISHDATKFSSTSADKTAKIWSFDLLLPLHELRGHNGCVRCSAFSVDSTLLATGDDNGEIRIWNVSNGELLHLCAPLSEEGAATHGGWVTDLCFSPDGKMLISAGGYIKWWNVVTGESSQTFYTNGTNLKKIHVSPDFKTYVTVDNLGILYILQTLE
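Assay system: Apoptosome proteins | Medium: pH 7.5 Hepes buffer with CHAPS, BSA, DTT | Also added: Cytochrome c and DEVD-Rh110 substrate | Times: 30 min plus 50 min, RT | Detection: Rhodamine 110 fluorescence at Ex 480/Em 540 nm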
PfG6PD confirm: PfG6PD inhibitors, hit retest, confirmation, biochemical, fluorescence intensity, single concentration | AID 504753, 2011 | recombinant PfGluPho, NADPH-diaphorase-resazurin fluorescence | shares compounds with PfGluPho inh | inhibition, % at 20 µM | actives 34% (n = 2,400);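 active means inhibition of at least 50% at 20 µM in any single replicate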
A number is an active result; – = inactive; ? = inconclusive; · = no result shown. Most compounds without a hit are left out; they make up all but 2.9% or so of the library.

SMILES	EBNA-1 inh	PfGluPho inh	ZTA counter	PfM18AAP inh	UBC13 inh	Apaf-1 inh	PfG6PD confirm
Cc1cccc(-n2ncc3c(=O)[nH]c(SCC(=O)NCCC4=CCCCC4)nc32)c1	·	–	–	·	–	–	·
CC1CC(C)(C)CC2(C1)NC(=O)N(CC(=O)N(Cc1ccccc1)c1ccccc1)C2=O (stereo unspecified)	–	–	–	·	–	–	·
CCN1C(=O)C(CC(=O)Nc2ccc(OC)cc2)N(CCCN2CCN(c3ccc(OC)cc3)CC2)C1=S (stereo unspecified)	–	–	–	–	–	–	·
O=C(Nc1ccc(N2CCOCC2)c(S(=O)(=O)Nc2ccc(Cl)cc2)c1)c1cnccn1	–	73.4	–	–	–	–	–
O=[N+]([O-])c1ccc(NN=Cc2cc(Br)ccc2O)nc1	·	–	·	·	·	·	·
CN(CC(=O)Nc1ccccc1Cl)C(=O)COC(=O)/C=C/c1cccc(C(F)(F)F)c1	·	79	–	·	–	–	–
COc1cccc(/C=C2/CCC(CN(C)C)C2=O)c1 (stereo unspecified)	·	70	·	·	·	·	–
Cc1ccc(Cc2c(-c3ccc(Br)cc3)nc3ccc(Br)cn23)cc1	·	67.4	·	·	·	·	–
CCN(CC)c1ccc(/C=C2\CCC(/C=C(/C#N)C(=O)Nc3ccccc3F)=C2N2CCOCC2)cc1	·	70.0	·	·	·	·	–
O=C(NNC(=O)c1ccc(NC(=O)c2ccccc2)cc1)Nc1ccccc1	–	–	–	–	–	–	·
COc1cccc2c1C(=N)c1c(O)c3c(c(O)c1C2=O)CC(O)(C(C)=O)CC3OC1CC(N)C(O)C(C)O1 (stereo unspecified)	·	59.5	·	·	·	·	–
CCN=c1scc(C)n1/N=C/c1ccsc1	–	–	–	–	–	–	·
CCCCNC(=O)c1ccc(/C=C2\Oc3ccccc3N(C)C2=O)cc1	–	–	–	–	–	–	·
COc1ccc(C(=O)CSc2cc(C)nc(SCC(=O)c3ccc(C)cc3)n2)cc1	–	–	–	–	–	–	·
O=C(N/N=C/c1cccc(Oc2ccccc2)c1)c1ccccc1Br	–	89.4	–	–	?	–	–
CCCc1cc2c(cc1NC(=O)c1ccc(C(C)(C)C)cc1)OCO2	–	–	–	–	–	–	·
O=C(NNC(=O)c1ccc(F)cc1F)c1ccc2c(c1)OCO2	–	–	–	–	–	–	·
Cc1ccc(-c2nc3n(n2)Cc2ccccc2-3)cc1	–	77	–	–	–	–	–
COc1cc(OC)cc(C(=O)NC(=S)N(Cc2ccccc2)C(C)C)c1	–	–	–	–	–	–	·
COc1cccc(/C=N/NC(=O)c2cccc3ccccc23)c1	·	–	·	–	–	–	·
COc1cccc(NC(=O)C2CCOC2=O)c1 (stereo unspecified)	–	–	–	·	–	–	·
Nc1cc(S(=O)(=O)Nc2ccccc2Cl)ccc1N1CCCCC1	·	67	·	·	–	–	–
CCOc1cc(/C=N/NC(=O)c2cc(C)n(-c3ccc(F)cc3)c2C)ccc1O	–	–	–	–	–	–	·
Cc1ccc(S(=O)(=O)Nc2ccccc2-c2ccccc2)cc1	–	76	–	–	–	–	–
CN(Cc1cccnc1)C(=O)CNC(=O)COc1ccccc1	–	–	–	–	–	–	·
SMILES	EBNA-1 inh	PfGluPho inh	ZTA counter	PfM18AAP inh	UBC13 inh	Apaf-1 inh	PfG6PD confirm
CN(C)CC1CCC/C(=C/c2ccc(Cl)cc2)C1=O (stereo unspecified)	·	60	·	·	·	·	–
O=S(=O)(N/N=C/c1ccccc1OCc1ccc(Cl)cc1)c1ccccc1	–	–	–	–	–	–	·
CN(C)c1ccc(/C=C2\C(=O)N(c3ccc([N+](=O)[O-])cc3)N=C2N2CCOCC2)cc1	·	·	·	–	·	·	·
CC(C)c1ccc(NC(=O)c2ccc(Br)o2)cc1	–	81	–	–	–	–	–
Cc1ccn2c(Cc3ccccc3)c(-c3ccc(F)cc3)nc2c1	·	77	·	·	·	·	–
C=CCn1c(-c2cccc(Cl)c2)n[nH]c1=S	–	–	–	–	–	–	·
C=CCSc1nnc(NC(=O)c2ccc3c(c2)OCCO3)s1	·	98.7	·	·	·	·	–
